Measured values from different studies.
Protocols differ between the studies behind these lines.
BRD9: Bromodomain-containing protein 9 (BRD9, Homo sapiens, UniProt Q9H8M2)
PKMYT1: Membrane-associated tyrosine- and threonine-specific cdc2-inhibitory kinase (PKMYT1, Homo sapiens, UniProt Q99640)

CC(=O)c1cc(-c2cccc(C(F)(F)F)c2)c2ccccn12  ΔTm (BRD9; thermal stability, DSF; 200 µM): 3 °C
Cc1ncc(-c2cc3cc(-c4c(C)ccc(O)c4C)cnc3[nH]2)cn1  inhibition (PKMYT1; cell-free assay, TR-FRET; 3.333 µM): 104%
Cc1cc(F)cc2c(CCC(=O)N[C@@H]3C(=O)NC[C@H]3O)c(-c3ccc(F)cc3)[nH]c12  inhibition (Beta-2 adrenergic receptor (ADRB2, Homo sapiens, UniProt P07550); cell-free assay; 10 µM): -2%
C#Cc1cc(-c2cc(Nc3nc(N[C@@H](C)c4ccc(F)cn4)ncc3Cl)n[nH]2)ccc1C=O  inhibition (G protein-coupled receptor kinase 6 (GRK6, Homo sapiens, UniProt P43250); enzyme activity, inhibitor; 0.2 µM): 18.9%
CCN1/C(=C/C(C)=O)Sc2ccc(F)cc21  inhibition (Cannabinoid receptor 2 (CNR2, Homo sapiens, UniProt P34972); ligand displacement, radioligand; 10 µM): 16.8%
COc1cc(-c2cc(C(C)=O)n3ccccc23)cc(OC)c1CN(C)C  ΔTm (BRD9; thermal stability, DSF; 200 µM): 16.5 °C
CC(=O)ON=C1C=CC(=C(C#N)c2ccccc2)C=C1  activity vs control (Serine/threonine-protein kinase haspin (HASPIN, Homo sapiens, UniProt Q8TF76); enzyme activity, inhibitor, ADP detection; 2 µM): 76%
COc1ccc2oc(-c3ccc4nc(N)oc4c3)c/c(=N\c3ccccc3NC(=O)CCN)c2c1  remaining binding (Phosphatidylinositol 5-phosphate 4-kinase type-2 alpha (PIP4K2A, Homo sapiens, UniProt P48426); binding; 1 µM): 108%
COc1cc(-c2cc(C(C)=O)n3ccccc23)cc(OC)c1CN1CC(O)C1  ΔTm (BRD9; thermal stability, DSF; 200 µM): 14.8 °C
Cc1cc(O)c(-c2ccc([C@@H](C)CN(C)C)cc2)c2c1[nH]c(=O)c1sccc12  inhibition (STE20-related kinase adapter protein beta (Homo sapiens, UniProt Q9C0K7); enzyme activity, inhibitor; 0.1 µM, lysate): 18.9%
NC/C(=C\F)COc1cccc(Cn2c(=S)[nH]c(=O)c3[nH]cnc32)c1  inhibition (Ileal sodium/bile acid cotransporter (SLC10A2, Homo sapiens, UniProt Q12908); transporter uptake, inhibitor; 30 µM): < 50%
COc1cc(-c2cc(C(C)=O)n3ccccc23)c(OC)cc1C(=O)N1CCOCC1  ΔTm (BRD9; thermal stability, DSF; 200 µM): 13.8 °C
C1=C/COCc2cc(ccc2OCCN2CCCC2)Nc2nccc(n2)-c2cccc(c2)COC/1  remaining binding (Bone morphogenetic protein receptor type-1A (BMPR1A, Homo sapiens, UniProt P36894); binding; 0.1 µM): 89%
COc1cc(-c2cc(C(C)=O)n3ccccc23)c(OC)cc1Cn1ccnc1  ΔTm (BRD9; thermal stability, DSF; 200 µM): 11.8 °C
CCCCC(=O)Nc1ccc(-c2ccc3ncn(CCC)c(=O)c3c2)cn1  remaining binding (PKMYT1; binding, competition with immobilised ligand; 0.5 µM): 86%
